The data set relates to MS2 coat protein. The experiment in a line: apparent Kd, MS2 coat protein; higher = weaker binding; RNA-MaP array; FMN 200 µM where present. In a few lines:
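Stalled E. coli RNA polymerase produced the designs on Illumina sequencing-chip clusters. SNAP-549-labelled MS2 coat protein was added from 0.7 or 1.5 nM, doubling to 3 µM, without and then with constant ligand, in 100 mM Tris-HCl pH 7.5, 80 mM KCl, 4 mM MgCl2, BSA, DTT, yeast tRNA and Tween-20. The apparent Kd is the median of filtered per-cluster fits of green signal normalised to red-channel RNA signal and control-cluster median Fmax.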

Setting [1] is: designed as: ON switch for flavin mononucleotide, no ligand.
[2] abbreviates: ligand present: flavin mononucleotide, designed as: ON switch for flavin mononucleotide.
Where [3] appears, read: designed as: OFF switch for flavin mononucleotide, no ligand.
Setting [4] is: ligand present: flavin mononucleotide, designed as: OFF switch for flavin mononucleotide.

The apparent Kd is the concentration giving half-maximal binding under the conditions of the assay. As for “AAAACAUGAGGAUCACCCAUGUAAAGAUCGGUUAAUAGAAGUGAGGAUAUACGAAGUUAAAGCUGGUAGAAGGCACUGGGUACA”, the “apparent Kd” value reads like this: under setting [1], 0.0347 µM; under setting [2], 0.0332 µM. “CCUCGCCCUCUUGCACAUGAGGAUCACCCAUGUUUUACGUACUAGGAUAUAGCUAUGUUCAAUCGUUAGAAGGAGUUCAUGGAU”: the “apparent Kd” value is 0.11 µM under setting [3] and 0.105 µM under setting [4]. In the case of “GGAGGACAUGAGGAUCACCCAUGUGGAUGAUCGCUAGGAUAUGCGUGCAGGAAGAGUGGUGCAGAAGGAGUGGGAU”, the “apparent Kd” value reads like this: under setting [1], 0.451 µM; under setting [2], 0.288 µM. With “UUGGACGUCGUAAGAUAUGUAGGAUAUUCCUACAUGAGGAUCACCCAUGUUGACAUGGAAGAAGGACAGAAGGACGAUGUCCAU”, the “apparent Kd” value was determined as 0.285 µM under setting [1] and 0.00551 µM under setting [2]. Take “ACCAUUUACUAAUUGUCUAUACAUGAGGAUCACCCAUGUUAUGAGGAUAUCAUCGUGAAACACGAUGAGAAGGCAUAGCAUUCG”: the “apparent Kd” value reads like this: under setting [3], 0.0645 µM; under setting [4], 0.213 µM.

Consider “GAGAGGUCAGGAUAUGCAUGGCGGGACUUGCGUCGUGGCGUGCAGAAGGGACAUGAGGAUCACCCAUGUGGAGG”, for which the “apparent Kd” value runs as follows: under setting [3], 0.169 µM; under setting [4], 0.203 µM. Regarding “UGAUCUUUUGUUAGGAUAUGCUGGGUUUUUUCUCAGCAGAAGGGACAUGAGGAUCACCCAUGUUUUGUCAUAAA”, the “apparent Kd” value is 0.0189 µM under setting [3] and 0.0476 µM under setting [4]. Taken in the same sequence, the figures for “GAUCUACAUGAGGAUCACCCAUGUAAGGAUAUCGUCACUGGAGCUUCGGCUCCAGUGACGAGAAGGUACAAUUA” were 0.0288 µM and 0.0321 µM. Regarding “AACAGUACAGGAUAUACAUGAGGAUCACCCAUGUGACAAUUAAGUGGCGUACCACAAAGUAGAAGGGUACUGGA”, the “apparent Kd” value reads like this: under setting [3], 0.0283 µM; under setting [4], 0.15 µM. As to “GCAGGUCGUGUGAGGAUAUCAUAGUUUAGCGGAGAUGAGAAGGCACAUGAGGAUCACCCAUGUCCAUCCUGCCU”, the “apparent Kd” value runs as follows: under setting [3], 0.036 µM; under setting [4], 0.0926 µM.

On to “AUAAAGUCAGGAUAUGUAAGAAUAACGAAAGUUAUAAAGAAACAGAAGGGACAUGAGGAUCACCCAUGUAAAAU”, for which the “apparent Kd” value is 0.0296 µM under setting [3] and 0.0305 µM under setting [4]. In the case of “UGGGUUGUUGAGGAUAUCCCGACCGUCUGGUCGGGAGAAGGCAAUACAUGAGGAUCACCCAUGUCACACUUUUC”, the “apparent Kd” value under setting [3] came out at 0.0322 µM and the “apparent Kd” value under setting [4] was determined as 0.0665 µM. For the sequence “UUACAUACAAAGGUACAUGAGGAUCACCCAUGUUUGUUGGGAAGAAGGGUAACAGUACUACACAUAUAGGAUAUUUCACAAAUA”, the “apparent Kd” value is, setting by setting: under setting [1], 0.0524 µM; under setting [2], 0.04 µM.

As for “GUCAGCUCGUGAGGAUAUACAACACUGCUUCGGCAGUGUAUUUAGAUCACAUGAGGAUCACCCAUGUAGAAGGCACGAGCUGAU”, the “apparent Kd” value reads like this: under setting [3], 0.0156 µM; under setting [4], 0.363 µM.

For “AAUGGUGGAGGAUAUACAUGAGGAUCACCCAUGUAAAUCACACAUGUGGUCAACGCAUGUAGAAGGCCACUAAA”, the “apparent Kd” value is, setting by setting: under setting [3], 0.0625 µM; under setting [4], 0.104 µM. As for “UUACUCAUGUAAGGAUAUGUAGCCGUUUCGGCUGCAGAAGGUACUAUAAUACAUGAGGAUCACCCAUGUCUAUAAAAUAAAGAC”, the “apparent Kd” value under setting [1] is 0.0346 µM and the “apparent Kd” value under setting [2] worked out at 0.0256 µM. Regarding “GGCGAACGGGCUUACAUGAGGAUCACCCAUGUAGACUCAUGGUAGGAUAUGCUGUACAAAGUACAGCAGAAGGGCCGGUGAGCU”, the “apparent Kd” value was 0.0891 µM under setting [1] and 0.0435 µM under setting [2]. As for “AGCAGACGAGGAUAUAGAUUUGUUAACAUGAGGAUCACCCAUGUGAUCGAUUAAUCAUAUUUAGAAGGUGUCUGCU”, the “apparent Kd” value by setting is: under setting [3], 0.0377 µM; under setting [4], 0.154 µM.

For the sequence “GUACGUGGACAGAAGGUGACAUGAGGAUCACCCAUGUUAGUUGAGGUACCAGCGAUCUGCGUGAUUGAGGAUAUGUCUGCGGGC”, the “apparent Kd” value is, setting by setting: under setting [3], 0.0119 µM; under setting [4], 0.0138 µM.

With “AUUACAUGAGGAUCACCCAUGUACAGAACGUUUCAAUACAGUGAGGAUAUACGAAAUGUAGGAACGUAGAAGGCACUGGGUACA”, the “apparent Kd” value reads like this: under setting [1], 0.181 µM; under setting [2], 0.0658 µM.

For the sequence “UCGCUCCGUGUAGGAUAUCGUUGUAUUCUGCGGCGAGAAGGACAUGAGGAUCACCCAUGUAUGUUAUUAUCACGCGUGGCGCAA”, the “apparent Kd” value under setting [3] was determined as 0.021 µM and the “apparent Kd” value under setting [4] stood at 0.0189 µM.

For the sequence “CACCGUUAAGGAGGAUAUCGUACAUGAGGAUCACCCAUGUAAUAAAUGAGAAUUUCGGAUGUAUGCGAGAAGGCCUAAAUCGGC”, the “apparent Kd” value by setting is: under setting [3], 0.0495 µM; under setting [4], 0.042 µM. Regarding “UCAUUAUAAAUCCAUCAUAACUACAUGAGGAUCACCCAUGUGCAGGAUAUCGAUGGUUUAACUAUCGAGAAGGGCAUUUACAGA”, the “apparent Kd” value came out at 0.0478 µM under setting [3] and 0.146 µM under setting [4]. In the case of “AGUAUGCAGCAGGAUAUCGAUCCGCAGUAUGAUCGAGAAGGGCUGACAUGAGGAUCACCCAUGUGCGUCCUAGG”, the “apparent Kd” value is, setting by setting: under setting [3], 0.0401 µM; under setting [4], 0.167 µM. In the case of “ACGACGAAAGUCGAACGAUGUAGCAGAAGGACAUGAGGAUCACCCAUGUCAGCUGUAACAGCCAUGUAGGAUAUGCUACAUCGG”, the “apparent Kd” value reads like this: under setting [3], 0.00437 µM; under setting [4], 0.00585 µM. For “AAAACGCGGGAGAAGGCCACUUACCGUUACAUGGACGUGAGAAAUAAAUGGAGGAUAUCCCUACAUGAGGAUCACCCAUGUAAU”, the “apparent Kd” value amounted to 0.412 µM under setting [1] and 0.103 µM under setting [2]. Taken in the same sequence, the figures for “GCAGGACAUGAGGAUCACCCAUGUCUCAAAUAUUGAGGAUAUGGACACGGUAUAUCCGAACCAGAAGGCAACCUGC” were 0.0486 µM and 0.0398 µM. Consider “GUGUACAGAGGAUAUACAGGAGCUAGGAAACUAGCAACCUCACAUGAGGAUCACCCAUGUAGAAGGCUGUACAC”, for which the “apparent Kd” value worked out at 0.251 µM under setting [3] and 0.0667 µM under setting [4]. With “ACAUGAGGAUCACCCAUGUCACUUUUACAUGGGUAUAUAAGCGAGGAUAUGCAUAUACCCUGGGUGCAGAAGGCGCUUUUUUAA”, the “apparent Kd” value under setting [3] stood at 0.0745 µM and the “apparent Kd” value under setting [4] was 0.105 µM. On to “CGAAAAUUUCAGAAGGACCGAUUCCACAUGAGGAUCACCCAUGUCGAUGGUAGGAUAUGGAGUUGUGGACAGGGCGGAUGUACC”, for which the “apparent Kd” value under setting [1] worked out at 0.0721 µM and the “apparent Kd” value under setting [2] was found to be 0.00892 µM. On the same counts, the results for “GUCGGAAACGACAAGUAGCAAUCGGAGGAUAUUCAUUAAAACAUGAGGAUCACCCAUGUAAAAUGGGAGAAGGCCGAUUGCUAC” are 0.0136 µM and 0.00603 µM. Turning to “GCGGUAUUGUAAGGAUAUACUCUGUGAUGAAGAGUAGAAGGUACUUACAUGAGGAUCACCCAUGUUUAACGUGAAAAUAACCGC”, the “apparent Kd” value stood at 0.047 µM under setting [1] and 0.0226 µM under setting [2]. Consider “ACAUGAGGAUCUCCCAUGUAAAAUUAGGAUAUAUGACUGCACAUGAGGAUCACCCAUGUUCUACCGUAGAAGGGAUAAAUAAUU”, for which the “apparent Kd” value under setting [1] was 0.516 µM and the “apparent Kd” value under setting [2] was found to be 0.427 µM.

For “ACACAUGAGGAUCACCCAUGUACGCGCUGACAGGAGGUCUCACAGGAUAUAUGUGGUGAUGCUACAUAGAAGGGUGAUACCGCG”, the “apparent Kd” value is, setting by setting: under setting [1], 0.233 µM; under setting [2], 0.0495 µM. Consider “UCUUUACUGGUCAGGAUAUACAUUCGCUACUCUUUGUAGAAGGGACAUGAGGAUCACCCAUGUACUUUACAUUC”, for which the “apparent Kd” value under setting [3] is 0.0179 µM and the “apparent Kd” value under setting [4] turned out to be 0.018 µM. For “ACAAUAAACUAGAAGGUGGUGAUACAUGAGGAUCACCCAUGUAUAGUACUGAGGAUAUGGAUGAUUGAAGUGAAUAUCGUAGCA”, the “apparent Kd” value runs as follows: under setting [1], 0.111 µM; under setting [2], 0.086 µM. “UAUUUAUAAUAUUUUAACAUGAGGAUCACCCAUGUCGCUAGACAGGAUAUAUUUUAUUUGUUUAAGUAGAAGGGUCGUAGAUUU”: the “apparent Kd” value by setting is: under setting [1], 0.166 µM; under setting [2], 0.138 µM. As for “AUAGCUCCCUAGAAGGGCCAACCAGUAUUCCAUCAGGUAUUUGCGGUAGGUAGGAUAUGGGACAUGAGGAUCACCCAUGUGUAG”, the “apparent Kd” value was found to be 0.0358 µM under setting [1] and 0.0258 µM under setting [2]. “UUAUUGUGAGGAUAUCCAAUAUAUGACAUGAGGAUCACCCAUGUUUCCACUCGUACCUCCGGAGAAGGCACAGUUU”: the “apparent Kd” value runs as follows: under setting [3], 0.0312 µM; under setting [4], 0.0241 µM. Consider “UGGUAAUAGGGAGGAUAUGGGAAGAUACAUGAGGAUCACCCAUGUUUAAGAAUGCCGAGAGGCAACUAGAAGGCCCUAGUACCU”, for which the “apparent Kd” value under setting [1] was found to be 0.468 µM and the “apparent Kd” value under setting [2] is 0.0196 µM. As to “AAAACAUGAGGAUCACCCAUGUUUAGAUCGGUCGAUAGAAGUGAGGAUAUACUAAGUUAAGGCUGGUAGAAGGCACUGGGUACA”, the “apparent Kd” value is 0.0269 µM under setting [1] and 0.0275 µM under setting [2]. In the case of “CCGGAAAUGAAGGAUAUAGGAGUCGAUAGACUCCUAGAAGGUCAUACAUGAGGAUCACCCAUGUGUCCUACCGG”, the “apparent Kd” value under setting [3] was determined as 0.0158 µM and the “apparent Kd” value under setting [4] turned out to be 0.0349 µM.

In the case of “GUGCCUUGGGAGAAGGAUAAUAAUAAAUAAAUAAUAGGAUAUUCAUACCGGAAACGGACAUGAGGAUCACCCAUGUGGCACAAA”, the “apparent Kd” value runs as follows: under setting [1], 0.413 µM; under setting [2], 0.125 µM. For “GCAGCAUAUGCAGGAUAUCAGCACGUGUAGUGCUGAGAAGGGCACAUGAGGAUCACCCAUGUGAUCAAUUAAUAUUUAUGCUGC”, the “apparent Kd” value was determined as 0.00798 µM under setting [3] and 0.0248 µM under setting [4]. Regarding “CCUUCACAUGAGGAUCACCCAUGUGAGGAUAUCCUGCGAGGAUCAAAAGAUCCUCGUGGGAGAAGGCACAUGGA”, the “apparent Kd” value came out at 0.11 µM under setting [3] and 0.18 µM under setting [4]. For the sequence “AAACAGGGAGGAUAUACAUAGAUCCUCUAACCUAAUAGGUCACAUGAGGAUCACCCAUGUAGAAGGCCCUUAGG”, the “apparent Kd” value by setting is: under setting [3], 0.0124 µM; under setting [4], 0.0122 µM. Consider “GUCCUACAUGAGGAUCACCCAUGUAAGGAUAUGCUAGCGGUCGGAAGACUGACUGCUAGCAGAAGGUACAUGAU”, for which the “apparent Kd” value by setting is: under setting [3], 0.015 µM; under setting [4], 0.0245 µM. Turning to “UCAAAUACUGAGGAUAUAACGACUGAAUCCGCGUUAGAAGGUAGUACAUGAGGAUCACCCAUGUCAACCAGAGG”, under setting [4], the “apparent Kd” value was 0.0187 µM.

The values above are taken from the EternaBench riboswitch data.
